pIC50: −log10 of the molar value. Entries after “also recorded” stand apart in the source; their conditions may differ. Where two headings read alike, the source gives them in different places.
Legend:
TE‐8 cells [1] = test: WST‐8 cell proliferation assay; format: cell-based, human; settings: for reduced the proliferation of TE‐8 cells by (average ± SD): compared with vehicle‐treated control cells
Method in brief: (§1)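 Human ESCC cells, obtained from the Tohoku University or Riken cell banks and authenticated, were seeded at 1‐5 × 10³ cells per well and cultured overnight. They were then exposed for 48 h to the GLUT1-inhibitor test compound (prepared in DMSO), cisplatin, or both, with DMSO-only wells as control. Surviving cells were read by WST‐8 absorbance at 450 nm. Results are mean ± SD of n = 3 replicates, compared by Student's t‐test.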

TE‐8 cells [2] = settings: read-out: cisplatin IC50 value, low GLUT1 expression, ref GSE36133 and the Genomics of Drug Sensitivity in Cancer; cited from earlier work
TE‐11 cells [3] = test: WST‐8 cell proliferation assay; format: cell-based, human; settings: for reduced the proliferation of TE‐11 cells by (average ± SD): compared with vehicle‐treated control cells
Method in brief: as §1

TE‐11 cells [4] = settings: read-out: cisplatin IC50 value, high GLUT1 expression, ref GSE36133 and the Genomics of Drug Sensitivity in Cancer; cited from earlier work
GLUT1 [5] = settings: cited from earlier work
GLUT1 [6] = settings: cited from earlier work; remark: listed apart in the source
[7] = tested on: human lung cancer xenografts; settings: nude mouse, daily intraperitoneal injection of 10 mg/kg for 10 weeks; cited from earlier work

Question: What does the source list for `N.N.[Cl][Pt][Cl]` [cisplatin]?
Answer: reduced the proliferation of TE‐8 cells by (average ± SD) (TE‐8 cells [1]; 0.5 μmol/L cisplatin, 48 h): 79.9% ± 2.3%; pIC50 (TE‐8 cells [2]): 5.00; reduced the proliferation of TE‐11 cells by (average ± SD) (TE‐11 cells [3]; 0.5 μmol/L cisplatin, 48 h): 46.0% ± 6.5%; effect of very low doses of cisplatin on proliferation (TE‐11 cells [3]; 0.2 and 0.4 μg/mL cisplatin, 48 h, TE11 cells transfected with GLUT1‐specific siRNA): strong inhibitory effect; pIC50 (TE‐11 cells [4]): 4.69

Question: Which results are given for `O=C(O)C(=O)CBr` [3‐bromopyruvate]?
Answer: proliferation of TE‐8 cells (TE‐8 cells [1]; 50 μmol/L, data not shown): inhibits the proliferation; proliferation of TE‐11 cells (TE‐11 cells [3]; 50 μmol/L, data not shown): inhibits the proliferation

Question: For `Cc1c(NC(=O)c2cc(C(N)=O)nc3cc(F)ccc23)c(C(F)(F)F)nn1Cc1ccc(C#N)cc1` [BAY‐876], which “reduced the proliferation of TE‐8 cells by (average ± SD)” value (TE‐8 cells [1]; 0.025 nmol/L BAY‐876, 48 h) is on record?
Answer: 59.9% ± 4.9%

Question: What about the “inhibition of proliferation of TE‐8 cells” value (TE‐8 cells [1]; 0.1 nmol/L BAY‐876, 48 h) of the same compound?
Answer: almost complete inhibition; also recorded: strong anti–proliferative effect

Question: And the “selectivity and affinity for GLUT1” value (GLUT1 [5])?
Answer: high selectivity and affinity

Question: And the “reduced the proliferation of TE‐11 cells by (average ± SD)” value (TE‐11 cells [3]; 0.025 nmol/L BAY‐876, 48 h)?
Answer: 51.0% ± 8.2%

Question: And the “inhibition of proliferation of TE‐11 cells” value (TE‐11 cells [3]; 0.1 nmol/L BAY‐876, 48 h)?
Answer: almost complete inhibition; also recorded: strong anti–proliferative effect

Question: For `Oc1ccc(/C=C/c2cc(O)cc(O)c2)cc1` [resveratrol], which efficacy in vitro (GLUT1 [6]; 50 μmol/L) is on record?
Answer: shown efficacy in vitro

Question: With `O=C(Oc1cccc(F)c1OC(=O)c1cccc(O)c1)c1cccc(O)c1` [WZB117] as the compound, how does the efficacy in vitro (GLUT1 [6]; 30 μmol/L) read?
Answer: shown efficacy in vitro

Question: And the blood glucose effect [7]?
Answer: hyperglycemia

Question: And the “lymphocyte and platelet counts” value [7]?
Answer: aberrant lymphocyte and platelet counts

Question: What about the “reduction in the volume of human lung cancer xenografts” value [7] of the same compound?
Answer: > 70%

Source: publication PMC6500964 (Cancer Science, 2019)
